Laboratory results as given in publication PMC3899495 (Clinical Pharmacokinetics, 2013).
Like-named read-outs stand apart in the source and are kept apart here.

Key:
[1] = type: in vivo, human; conditions: single 0.4 U/kg s.c., geometric mean (CV %), n = 6; for AUC0–∞ / C max: serum, ELISA
How it was run: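 Subjects grouped by screening Cockcroft–Gault creatinine clearance. Non-dialysis subjects received one 0.4 U/kg subcutaneous dose (100 U/mL) into a lifted thigh skin fold at 0800 hours. Serum was sampled pre-dose through 120 h. Concentrations were measured by validated sandwich ELISA (mouse anti-human-insulin monoclonal capture, biotinylated mouse monoclonal detection; serum LLOQ 20 pM). Parameters came from individual concentration–time curves; CL/F = dose/AUC0–∞.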

[2] = cited from earlier work
[3] = Tolerability after single dose; type: in vivo, human; conditions: single 0.4 U/kg s.c. dose(s)
How it was run: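 Adults 18–85 y, BMI ≤40 kg/m2, in five renal-function groups. 0.4 U/kg s.c. into thigh: non-ESRD once; ESRD twice, post-hemodialysis and ~13 h pre-hemodialysis. In-house ≥48 h; follow-up 7–21 days after last dose. Also physical exam, biochemistry, hematology, urinalysis. AEs graded for severity and relationship; severe hypoglycemia = requiring assistance (ADA). Blood glucose sampled to 68 h (ESRD) or 120 h.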

[4] = varying degrees of impaired hepatic function; cited from earlier work
[5] = cited from earlier work; remark: listed apart in the source
[6] = mild renal impairment (CLCR 50–80 mL/min)
[7] = moderate renal impairment (CLCR 30–49 mL/min)
[8] = normal renal function (CLCR >80 mL/min)
[9] = severe renal impairment (CLCR <30 mL/min)

Insulin degludec
CL/F (apparent clearance, dose/AUC0–∞) [1, 6]: 19.1 (31) mL/h/kg | AUC0–∞ [1, 6]: 126,096 (49) pmol·h/L | C max [1, 6]: 3,502 (30) pmol/L | CL/F (apparent clearance, dose/AUC0–∞) [1, 7]: 20.5 (39) mL/h/kg | AUC0–∞ [1, 7]: 117,646 (32) pmol·h/L | C max [1, 7]: 3,237 (39) pmol/L | CL/F (apparent clearance, dose/AUC0–∞) [1, 8]: 22.0 (32) mL/h/kg | AUC0–∞ [1, 8]: 109,472 (26) pmol·h/L | C max [1, 8]: 3,085 (28) pmol/L | CL/F (apparent clearance, dose/AUC0–∞) [1, 9]: 18.9 (24) mL/h/kg | AUC0–∞ [1, 9]: 127,268 (28) pmol·h/L | C max [1, 9]: 3,918 (28) pmol/L | within-subject variability in glucose-lowering effect (AUC values) compared with insulin glargine [2]: four-times lower | severe adverse events ([3]; 32 subjects exposed): None | severe hypoglycemic episodes ([3]; all subjects): No severe hypoglycemic episodes | effect of impaired hepatic function on ultra-long pharmacokinetic properties [4]: preserved

insulin aspart
effect of impaired renal function on pharmacokinetics [5]: reportedly unaffected

insulin detemir
effect of impaired renal function on pharmacokinetics [5]: reportedly unaffected

insulin lispro
effect of impaired renal function on pharmacokinetics ([5]; patients with diabetes): affect the pharmacokinetics

regular human insulin
effect of impaired renal function on pharmacokinetics ([5]; patients with diabetes): affect the pharmacokinetics
